# Bioassay records deposited in PubChem BioAssay by several laboratories.
# ARFGAP1 inh: inhibits rat ARF GTPase activating protein 1. Arfgap1-stimulated ARF1 GTP hydrolysis, GDP FP detection. Q62848. AID 651572. actives 0.26% (n = 360,000). inhibition, % at 16.5 µM;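 active means inhibition above a per-plate limit, mean inhibition of low control wells plus 3 SD, cut at about 25% in these data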;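 further: 0% = DMSO wells with enzyme and 100% = wells lacking Arfgap1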
# Target sequence (Q62848 1-136 limits assumed): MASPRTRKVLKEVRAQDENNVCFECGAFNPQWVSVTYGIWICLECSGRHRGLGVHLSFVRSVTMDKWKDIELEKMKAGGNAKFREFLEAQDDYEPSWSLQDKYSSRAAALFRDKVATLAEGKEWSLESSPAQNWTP
#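 Assay system: Rat Arfgap1 GAP domain (His6, aa 1-136), purified enzyme | Buffer or medium: HEPES 25 mM pH 7.5, NaCl 150 mM, MgCl2, DTT | Schedule: GTP hydrolysis reaction 2 h at 25 °C | Signal: FP of antibody-bound GDP Alexa 633 tracer, ex 620/em 688 nm | Measure: Percent inhibition of Arfgap1-stimulated GTP hydrolysis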
# ASAP1 GAP inh: blocks human ASAP1-stimulated Arf1 GTP hydrolysis; Q9ULH1; GDP FP detection; inhibition, % at 16.5 µM; actives 0.19% (n = 360,000); in the data active means inhibition above about 25%;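 further: 0% = vehicle with enzyme and substrate and 100% = no enzyme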
# PHOSPHO1 inh: blocks human PHOSPHO1 phosphatase activity | Q8TCT1 | recombinant PHOSPHO1, absorbance phosphatase assay | inhibition, % at 13.3 µM | actives 1.1% (n = 290,000); in the data active means inhibition above about 60%
# Target sequence (Q8TCT1 whole entry, looked up): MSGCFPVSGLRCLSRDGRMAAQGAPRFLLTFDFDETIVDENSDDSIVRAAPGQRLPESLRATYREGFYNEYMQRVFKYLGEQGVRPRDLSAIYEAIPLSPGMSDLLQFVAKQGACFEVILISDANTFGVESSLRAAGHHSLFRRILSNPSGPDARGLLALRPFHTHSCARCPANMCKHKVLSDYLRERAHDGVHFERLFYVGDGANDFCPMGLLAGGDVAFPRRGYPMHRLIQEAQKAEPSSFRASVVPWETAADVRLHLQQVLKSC
# VIM-2 inhibitor: blocks Pseudomonas aeruginosa VIM-2 metallo-beta-lactamase | purified VIM-2, nitrocefin hydrolysis, epi-absorbance fluorescence | inhibition, % at 5.6 µM | actives 0.89% (n = 290,000);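 active means inhibition above the mean of all tested compounds plus 3 SD, cutoff set per screening run, cut at about 7.5% in these data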;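 further: red hydrolysis product quenches plate fluorescence so inhibitors raise well fluorescence; 0% = enzyme with DMSO and 100% = DMSO without enzyme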
# IMP-1 inhibitor: inhibitors of Pseudomonas aeruginosa IMP-1 metallo-beta-lactamase | purified IMP-1, nitrocefin hydrolysis, epi-absorbance fluorescence | inhibition, % at 5.6 µM | actives 0.45% (n = 290,000);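 active means inhibition above the mean plus 3 SD of all compounds in the same screening run, cut at about 4.5% in these data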;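 further: 0% = IMP-1 with DMSO and 100% = DMSO wells lacking enzyme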
#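 Assay system: purified recombinant IMP-1 beta-lactamase. Input: IMP-1 0.2 nM before substrate addition. Buffer or medium: Zinc- and detergent-supplemented HEPES buffer, pH 7.1. Schedule: 25 °C, 15 min preincubation, 25 min reaction. Signal: Epi-absorbance fluorescence, 480 nm excitation, 530 nm emission. Evaluation: percent inhibition from optical density relative to buffer-blank wells.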
# Calb FLC: C. albicans growth modulation with fluconazole. C. albicans CaCi-2 + fluconazole, Alamar Blue growth, 48 h. growth inhibition, % (no concentration beside the values). actives 0.57% (n = 300,000). AID 1979;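 active means growth inhibition above about 58% in most replicates, limit read from the data, passing the limit was not always enough; inconclusive means exactly half the replicates above a set limit; inactive means most replicates below a set limit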;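 further: all wells also contain fluconazole at 8 µg/ml as a sub-toxic cotreatment; 0% = median of DMSO wells and 100% = median of geldanamycin control wells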
# * = called active by the depositor; ? = inconclusive; . = no result given. An excerpt weighted towards active compounds, which were near 2.6% of everything screened.
SMILES,ARFGAP1 inh,ASAP1 GAP inh,PHOSPHO1 inh,VIM-2 inhibitor,IMP-1 inhibitor,Calb FLC
CC(C)(C)CC(C)(C)NC(=S)Nc1ccc2nc(-c3ccccn3)c(-c3ccccn3)nc2c1,-1.6,-5.5,95.9*,-3.9,0.0,-20.7
CCOC(=O)/C(=C\C=C1/Sc2cc(OCC)c(OCC)cc2N1CC)C(C)=O,4.5,-3.0,-0.5,3.0,4.8*,-2.8
Cc1nn(-c2ccccc2)c(N2CCCC2)c1/C=N/NC(=O)c1ccccc1O,6.5,18.6,4.9,-4.1,-3.7,90.6*
Cn1c(=Nc2ccc(N3CCOCC3)cc2)ccc2ccccc21,-0.7,1.5,95.7*,2.6,1.7,-7.5
CCOC(=O)C(=CNc1ccc(NC2=NCC(C)(C)S2)cc1)C(=O)OCC,5.7,-3.2,15.9,10.1*,-4.7,-6.7
CCCCNc1cccc2c1S(=O)(=O)N[C@H](C)CO2,-0.9,-2.3,.,.,.,.
O=C(/C=C/c1cccc(Cl)c1)c1nc2ccccc2[nH]1,-0.3,5.9,-8.3,-2.6,-2.8,99.4*
CCc1ccc(N2CC(C(=O)N/N=C/c3cc([N+](=O)[O-])ccc3O)CC2=O)cc1 (stereo unspecified),4.3,-2.6,23.4,1.8,-0.8,106.0*
O=C(Nc1ccc(Oc2ccccc2)nc1)[C@H]1O[C@@H](n2ccc(=O)[nH]c2=O)[C@H](O)[C@@H]1O,-4.3,-0.9,.,.,.,.
CCCCOC1(c2ccccc2)NC(=S)NN=C1c1ccccc1 (stereo unspecified),.,.,71.3*,-3.2,0.6,24.9
CCC1(C)Cc2c(C#N)c(N)sc(=S)c2CO1 (stereo unspecified),5.2,2.1,89.7*,-0.3,1.1,14.3
CCc1c(-c2ccccc2)ncn1CCc1ccccc1OC,-10.1,1.8,.,.,.,.
COC(=O)[C@]12C[C@H](CC(=O)NCc3ccc(C)o3)C(=O)N(CCC3=CCCCC3)C1=C[C@H](COCc1ccccc1)O[C@@H]2C,-0.8,6.1,.,.,.,.
Cc1cc(/C=C(\C#N)C(=O)Nc2ccc(F)cc2)c(C)n1-c1ccc(N2CCOCC2)c([N+](=O)[O-])c1,4.2,-1.4,17.1,0.7,5.0*,-10.3
Cc1[nH]nc2c1C(c1ccc(Br)cc1)N(c1ccccc1)C2=O (stereo unspecified),-9.8,1.0,.,.,.,.
CCOc1cccc(C(=O)NC(=S)Nc2ccccc2)c1,6.8,1.5,5.9,-2.1,-3.5,-50.5
O=C(N/N=C/c1ccc(-c2ccc([N+](=O)[O-])cc2)o1)c1cccnc1,11.1,-10.7,33.4,-3.3,-1.4,4.9
CCCc1cc(=O)oc2c(CNc3ccc(OCC)cc3)c(O)ccc12,-14.3,-12.7,38.1,-2.8,5.8*,1.8
O=[N+]([O-])c1ccc(-c2nn(-c3ccccc3)cc2/C=N/n2c(-c3ccncc3)n[nH]c2=S)cc1,1.0,-6.2,-144.9,-2.3,-4.0,-1.4
COc1ccc(OCCNc2cc(N3CCCCC3)ccc2[N+](=O)[O-])cc1,-4.8,5.5,28.4,-0.8,-1.6,2.5
Oc1ccc(/C=N/n2c(-c3ccccc3)n[nH]c2=S)cc1,10.7,-8.9,-33.9,9.2*,0.2,2.3
CCOC(=O)[C@@H]1CSCCS(=O)(=O)N1C(=O)[C@H](C)NC(=O)OC(C)(C)C,3.4,-2.0,.,.,.,.
COc1ccc(C2CC=C(C(C)=O)CN2S(=O)(=O)c2ccc(Cl)cc2)cc1 (stereo unspecified),0.8,10.8,.,.,.,.
CC(=C1SC(=S)NC1=O)c1ccc(Cl)c(O)c1,0.5,2.7,.,.,.,.
CC(C)c1ccc(CN2CCN(C(=O)CCl)CC2)cc1,-2.8,-3.6,61.5*,2.1,-1.6,.
SMILES,ARFGAP1 inh,ASAP1 GAP inh,PHOSPHO1 inh,VIM-2 inhibitor,IMP-1 inhibitor,Calb FLC
Cn1nc(-c2ccc(Cl)cc2)c2cc(C(=O)N3CCN(C(=O)c4ccco4)CC3)sc21,-10.2,3.1,22.6,-0.3,0.9,-3.3
S=c1[nH]nc(CCc2nc3ccccc3[nH]2)n1-c1ccccc1,1.0,8.9,51.1,7.8*,-3.4,-20.7
NC(=O)C1CCN(C(=O)Cc2ccc(-c3ccccc3)cc2)CC1,5.0,-7.9,26.1,-0.8,9.7*,4.6
CCCN1CCN(CCCNC(=O)c2cc3c(=O)[nH]c4ccccc4c3s2)CC1,-1.4,-4.8,-4.0,10.2*,-1.6,7.5
Cc1cccc(CN2CCN(C3CN(Cc4cn(Cc5ccc(C(F)(F)F)cc5)nn4)S(=O)(=O)C3)CC2)c1 (stereo unspecified),1.0,-14.4,.,.,.,.
COC(=O)[C@]12C[C@H](CC(=O)NCCc3ccccc3OC)C(=O)N(Cc3ccc4c(c3)OCO4)C1=C[C@H](C(C)(C)C)O[C@@H]2C,-9.1,-8.0,.,.,.,.
